# Rows were chosen to be rich in hits. Some 2.3% of all compounds tested hit in one or more screens of this group.
# MEKK2mut PB1 HTS – signal of MEK5 binding to mutant human MEKK2 PB1 domain | bead flow cytometry, Alexa488-MEK5 binding to MEKK2 mutant | percent response, % at 10 µM | 290,000 tested, 0.35% active | AID 1530; in the data active = percent response above about 24%, passing the limit was not always enough
# ABCB1 inh – blocks JC-1 efflux by human ABCB1 transporter; CCRF-Adr cells, flow cytometry; inhibition, % at 6.6 µM; 190,000 tested, 0.067% active; AID 1326; in the data active = inhibition above about 40%;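 note: higher value means more JC-1 retained so stronger ABCB1 efflux block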
# MEKK2 WT-MEK5 – raises or lowers MEK5 binding to wildtype human MEKK2 PB1 domain; binding response (% of control), % at 10 µM; Q9Y2U5; AID 1531; 290,000 tested, 1.1% active; bead flow cytometry, Alexa488-MEK5 binding to MEKK2 WT; actives lie on both sides; in the data active = binding response below about 67% or above about 130%
# ABCG2 inh – inhibitors of human ABCG2 transporter, ABCB1 counter-screen; 190,000 tested, 0.1% active; IgMXP3 cells, JC-1 efflux, flow cytometry; inhibition, % at 6.6 µM; AID 1325;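 active = inhibition above 80%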
#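 Test system: ABCG2 IgMXP3 and barcoded ABCB1 CCRF-Adr cell mix; Schedule: cells with compound and JC-1, 10 min at 25 °C, rotating, no wash; Technique: flow cytometry of retained JC-1 fluorescence; Measure: % inhibition of efflux relative to nicardipine and DMSO; Controls: nicardipine high and DMSO low controls.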
# MEKK3 PB1 HTS – MEKK3-MEK5 PB1 interaction, increase or decrease; Q99759; bead-based flow cytometry, Alexa488-MEK5 binding to MEKK3; actives lie on both sides; 0 = blocked by unlabeled MEK5, 100 = vehicle; 290,000 tested, 1.4% active; binding response (% of control), % at 10 µM;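 active = binding response more than 3 SD above or below the average of its plate-row segment, actives on both sides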;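 note: Alexa488 bead fluorescence after subtracting the streptavidin-only scavenger bead signal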
# MEKK2wt confirm – raises or lowers MEK5 binding to wildtype human MEKK2, retest; shares compounds with MEKK3 PB1 HTS; binding response (% of control), % at 10 µM; bead flow cytometry, Alexa488-MEK5 binding to MEKK2 WT; actives lie on both sides; 5,900 tested, 2.4% active; in the data active = binding response below about 16% or above about 210%; inactive = in between
# MEKK2mut-MEK5 – signal of MEK5 binding to mutant human MEKK2, retest; shares compounds with MEKK3 PB1 HTS; bead flow cytometry, Alexa488-MEK5 binding to MEKK2 mutant; percent response, % at 10 µM; 5,900 tested, 2% active; AID 1893; in the data active = percent response mostly above about 71%, no sharp cut-off; inactive = mostly below about 38%;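 note: higher means compound restores mutant binding toward wildtype level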
# MEKK3-MEK5 inh – confirmation of inhibitors of MEK5 binding to human MEKK3; shares compounds with MEKK3 PB1 HTS; bead flow cytometry, Alexa488-MEK5 binding to MEKK3; stronger effect = lower value; binding response (% of control), % at 10 µM; 5,900 tested, 1.8% active;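 active = binding response below 72% of control, or above a set upper limit, though filed actives all read lower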
# Numbers stand for hits; - = inactive; . = no result given; ! = a repeat was not active; [ ] = another dose, or the depositor's remark.
SMILES,MEKK2mut PB1 HTS,ABCB1 inh,MEKK2 WT-MEK5,ABCG2 inh,MEKK3 PB1 HTS,MEKK2wt confirm,MEKK2mut-MEK5,MEKK3-MEK5 inh
CC(C)c1ccc(OCCCCN2CCCCC2)cc1,-,.,-,.,-,.,.,.
CCN(CC)CC(=O)Nc1ccc2c(c1)Nc1ccccc1CC2,-,-,135,-,-,-,-,-
Cc1ccc(C)c(NC(=O)Nn2cnnc2)c1,-,.,-,.,-,.,.,.
COc1ccc(/C=N/NC(=S)Nc2cc(S(=O)(=O)N3CCOCC3)ccc2N2CCOCC2)cc1O,-,-,-,-,-,.,.,.
COc1ccc(OCCC(=O)N2CCN(C)CC2)cc1,25,.,-,.,-,-,-,-
O=C(NS(=O)(=O)c1ccc(Cl)s1)c1ccccc1,-,.,193.0,.,-,-,-,-
CCN(CC(=O)Nc1ccc2c(c1)OCCO2)C(=O)c1cccc(OCC(C)C)c1,-,.,-,.,-,.,.,.
CN(C)CCNC(=O)c1ccc2c(=O)n(Cc3ccc(Cl)cc3)c(=S)[nH]c2c1,25.0,.,138.0,.,-,-,-,-
O=C(O)CCc1[nH]c2ccccc2c1Sc1ccccc1,-,.,-,.,-,.,.,.
Oc1ccc(/C=N/Nc2nccnc2Cl)cc1,-,-,-,-,126,-,-,-
CC1=CC(C)(C)n2c(O)c(N=N)c3cc(C)cc1c32,-,-,-,-,141,-,-,-
O=C(COC(=O)c1ccc(O)cc1)Nc1ccccc1,-,.,-,.,-,.,.,.
O=C(Nc1ccc(Cl)c(Cl)c1)N1N=CCC1c1ccccc1 (configuration not stated),-,-,-,-,133,-,-,-
CCOc1ccc(N=Nc2c(=O)[nH]n3c(=O)c4c([nH]c23)CCCC4)cc1,-,-,-,-,-,.,.,.
CC1(C)Cc2c(c(-c3ccco3)nc3sc4c(NCC5CCCO5)ncnc4c23)CO1 (configuration not stated),-,-,-,-,143,-,-,-
CCN1/C(=C/c2cccc[n+]2C)Sc2ccc(OC)cc21,-,.,-,.,-,.,.,.
CCN(CC)c1ccc(/C=N/N(c2ccccc2)c2ccccc2)c(O)c1,-,-,-,-,-,.,.,.
CCOC(=O)CN1C=C(c2ccc3ccccc3n2)C(C[N+](=O)[O-])c2ccccc21 (configuration not stated),82,-,67,-,-,-,-,-
CCN(CC(=O)NC(C)(C)C)C(=O)CN1c2cccc3cccc(c23)S1(=O)=O,-,.,-,.,-,.,.,.
CC1CCN(C(=O)CNC(=O)CNC(=O)Cc2ccccc2)CC1,-,.,-,.,-,.,.,.
COc1cccc(-n2c(SCC(=O)Nc3cc(C)on3)nc3ccccc3c2=O)c1,-,-,-,-,-,.,.,.
O=C1N=c2ccccc2=C1c1c(O)[nH]c2c(C(F)(F)F)cccc12,-,.,-,.,-,.,.,.
CCc1nnc(NC(=O)C2CC(=O)N(Cc3ccco3)C2)s1 (configuration not stated),-,-,-,-,122,-,-,-
CCc1cccc2c(C(=O)C(F)(F)F)cn(CC(=O)N3CCOCC3)c12,-,-,-,-,147,-,-,-
Cc1ncc([N+](=O)[O-])n1CC(=O)Nc1ccccc1,-,-,-,-,-,.,.,.
SMILES,MEKK2mut PB1 HTS,ABCB1 inh,MEKK2 WT-MEK5,ABCG2 inh,MEKK3 PB1 HTS,MEKK2wt confirm,MEKK2mut-MEK5,MEKK3-MEK5 inh
COc1ccc(C(CCN2CCOCC2)c2c(OC)cc(OC)c3c(C)cc(=O)oc23)cc1 (configuration not stated),-,.,151,.,-,-,-,-
CN(C)c1ccc(-c2nnc(-c3ccccc3F)o2)cc1,26,.,-,.,-,-,-,-
O=C(O)C1=C[C@@H](c2csc3ccccc23)C[C@@H](OCc2ccc(CO)cc2)O1,-,-,-,-,-,.,.,.
CC(C)c1ccc(CNC(=O)CSCC(=O)Nc2ccc3ccccc3c2)cc1,-,-,140.0,-,-,-,-,-
CCN1/C(=C/c2ccc3cc(C)ccc3[n+]2C)Sc2ccc3sccc3c21,.,-,.,-,0.0[inhibitor],7.0[inhibitor],-,31.0
Cc1ccc2cc(/C=C3\N=C(c4ccccc4)OC3=O)c(N3CCOCC3)nc2c1,-,-,28[inhibitor],-,75[inhibitor],-,-,-
COc1cc(OC)c2ccc(=O)oc2c1C(CCN1CCCC1)c1ccc(N(C)C)cc1 (configuration not stated),-,.,-,.,-,.,.,.
CCOc1cc(CNCCc2ccc(S(N)(=O)=O)cc2)ccc1OCc1ccccc1,-,-,-,-,-,.,.,.
CCOC(=O)c1[nH]c2ccccc2c1NC(=O)C1CCCCC1,-,-,-,-,76[inhibitor],-,-,-
CC(=O)c1ccc(OCCCC(=O)OCc2nnc(-c3ccc(Cl)cc3)o2)cc1,-,-,-,-,-,.,.,.
O=C(CSc1ncn[nH]1)c1ccc2c(c1)OCCO2,-,-,-,-,77[inhibitor],-,-,-
CC(C)(C)NC(=O)NC(=O)COC(=O)c1ccc2c(c1)S(=O)(=O)N=C1CCCCCN12,-,-,-,-,147,-,-,-
Cn1c(CN2CCN(S(C)(=O)=O)CC2)nc2cc([N+](=O)[O-])ccc21,-,.,-,.,-,.,.,.
CC1N(C)c2cc(NC(=O)c3ccco3)c(P(=O)(Nc3ccc([N+](=O)[O-])cc3)N3CCOCC3)cc2C1(C)C (configuration not stated),-,-,-,-,-,.,.,.
COc1cccc(C2/C(=C(/O)c3ccc4c(c3)OCO4)C(=O)C(=O)N2CCN2CCOCC2)c1 (configuration not stated),-,.,-,.,-,.,.,.
CCCc1cc(C(=O)Nc2ccc(OC)cc2[N+](=O)[O-])cs1,-,.,-,.,-,.,.,.
CC(C)COCC(CN(Cc1ccccc1)c1ccccc1)N1CCCC1 (configuration not stated),-,.,146!,-,-,-,-,-
C=CCn1c(SCC(=O)c2c(N)n(C)c(=O)n(C)c2=O)nnc1-c1ccccc1F,108.0,-,-,-,-,-,-,-
CSc1ccc(NC(=O)NCCCN2CCC(Cc3ccccc3)CC2)cc1,30,.,162,.,-,-,-,-
Cc1c(C)[n+](=O)c(-c2cccs2)c(C)n1[O-],-,-,0.0[inhibitor],-,1.0[inhibitor],-,-,-
